Bioassay records as filed in PubChem BioAssay.
ASAP1 GAP inh = inhibitors of human ASAP1 ArfGAP activity. Q9ULH1. ASAP1-stimulated ARF1 GTP hydrolysis, GDP FP detection. inhibition, % at 16.5 µM. actives 0.19% (n = 360,000). AID 624377; in the data active = inhibition above about 25%;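 also: 0% = vehicle with enzyme and substrate and 100% = no enzyme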
APOBEC3G inh = APOBEC3G (human) deaminase inhibition; AID 493012; inhibition, % at 20 µM; Q9HC16; recombinant A3G, ssDNA deamination FAM/TAMRA fluorescence; actives 0.28% (n = 330,000);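 active = inhibition of at least 40% at 20 µM, with no more than 30% in the related APOBEC3A deaminase screen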;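 also: plate controls were DMSO wells with A3G for no effect and wells lacking A3G enzyme for full effect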
SUMO Mot1 rescue = SUMOylation pathway inhibition by Mot1-301 growth rescue | actives 1% (n = 320,000) | S. cerevisiae Mot1-301 growth rescue, ATP luminescence, 38.5C; percent above DMSO median, 100 means doubled | growth rescue, % at 18.8 µM;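 active = every valid replicate shows activation above 250% relative to neutral control wells; inactive = the rest, any valid replicate at or below 250%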;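 also: OY570 slx delta 5 strain wells were the positive control but not used for scaling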
C2C12 statin = protects C2C12 myotubes from simvastatin toxicity. ATP luminescence, 48 h; scaled: DMSO 0, geranylgeraniol control 100. rescue of ATP level, % at 7.49 µM. actives 0.78% (n = 330,000);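 active = mean ATP rescue above about 67%, or every replicate alone reaching that limit, limit read from the data, passing the limit was not always enough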;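 also: myotubes were challenged with 10 µM simvastatin during compound exposure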
A3A deaminase = human APOBEC3A DNA deaminase inhibition | P31941 | recombinant A3A, FAM/TAMRA ssDNA deamination fluorescence | inhibition, % at 20 µM | actives 0.41% (n = 330,000) | AID 493011;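 active = at least 40% inhibition at 20 µM here, with at most 30% in a related deaminase screen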;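 also: plate controls were A3A with DMSO for no effect and wells lacking A3A enzyme for full effect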
Target sequence (P31941 whole entry, looked up): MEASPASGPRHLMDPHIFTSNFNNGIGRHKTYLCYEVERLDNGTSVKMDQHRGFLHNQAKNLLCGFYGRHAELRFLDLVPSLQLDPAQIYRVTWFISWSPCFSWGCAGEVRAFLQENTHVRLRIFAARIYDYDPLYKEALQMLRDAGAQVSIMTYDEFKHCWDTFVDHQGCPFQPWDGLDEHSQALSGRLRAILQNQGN
ARFGAP1 inh = rat ARFGAP1 inhibition; Q62848; Arfgap1-stimulated ARF1 GTP hydrolysis, GDP FP detection; inhibition, % at 16.5 µM; actives 0.26% (n = 360,000); AID 651572;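 active = inhibition above a per-plate limit, mean inhibition of low control wells plus 3 SD, cut at about 25% in these data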;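 also: 0% = DMSO wells with enzyme and 100% = wells lacking Arfgap1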
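Material – truncated rat Arfgap1 GAP domain · Buffer or medium – HEPES-based buffer, pH 7.5 · Reagent – human ARF1(Δ1-17)-GTP substrate · Dosing – 16.5 µM single point, 1.26% DMSO · Schedule – GTP hydrolysis reaction 2 h at 25 °C · Technique – GDP detection by fluorescence polarization · Benchmarks – No-Arfgap1 wells (100%) versus DMSO full-reaction wells (0%) · Repeats – single replicate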
ARFGAP1 confirm = rat ARFGAP1 inhibition, confirmed | shares compounds with ARFGAP1 inh | ARFGAP1-stimulated ARF1 GTP hydrolysis, GDP tracer FP | inhibition, % at 16.5 µM | actives 30% (n = 890) | AID 651608;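 active = average inhibition over triplicates above the hit cutoff set in the earlier primary screen, cut at about 25% in these data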;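 also: 0% = Arfgap1 plus ARF1-GTP with DMSO and 100% = wells lacking Arfgap1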
Target sequence (Q62848 whole entry, looked up): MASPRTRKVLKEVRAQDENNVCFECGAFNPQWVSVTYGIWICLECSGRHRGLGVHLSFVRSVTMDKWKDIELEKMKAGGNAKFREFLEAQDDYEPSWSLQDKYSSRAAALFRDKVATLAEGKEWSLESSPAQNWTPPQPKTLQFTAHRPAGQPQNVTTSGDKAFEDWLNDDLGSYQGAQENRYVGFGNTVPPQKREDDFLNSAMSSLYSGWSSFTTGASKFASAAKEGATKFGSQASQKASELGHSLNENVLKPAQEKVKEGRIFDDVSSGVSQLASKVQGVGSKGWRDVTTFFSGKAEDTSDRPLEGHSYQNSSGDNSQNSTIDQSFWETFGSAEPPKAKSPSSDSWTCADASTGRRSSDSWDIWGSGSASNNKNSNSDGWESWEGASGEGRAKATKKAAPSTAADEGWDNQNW
Active calls of the source: *; / = no result given. The list is not random: actives were taken first. Their share in the collection is about 2.1%.

SMILES	ASAP1 GAP inh	APOBEC3G inh	SUMO Mot1 rescue	C2C12 statin	A3A deaminase	ARFGAP1 inh	ARFGAP1 confirm
Cc1cccc(NC(=O)C2CCN(S(=O)(=O)c3cccc4nsnc34)CC2)n1	-12	-2	-14	14	-1	-21	/
CN(Cc1ccccc1)C(=O)c1nc[nH]c1C(=O)N(C)Cc1ccccc1	4	-6	7	-3	-3	27*	-4
CCCCOC(=O)C1=C(C)NC2(O)c3ccccc3C(=O)C12O (centres undefined)	9	-2	-2	-4	-3	16	/
Cc1sc2ncnc(N3CCC(C(=O)NCC(=O)Nc4ccc(F)c(F)c4)CC3)c2c1C	-14	-2	6	/	-2	25*	1
CCOC(=O)Cc1csc(NC(=O)CN2C(=O)c3ccccc3S2(=O)=O)n1	8	-5	61	5	-3	33*	3
Cc1ccc(OCC(=O)Oc2cccc(C)c2)cc1	8	-5	274	/	-2	26*	-5
CN1CCN(c2ccc(Cl)cc2NC(=O)/C=C/c2cccc(F)c2)CC1	22	1	18	/	-7	31*	19
O=C(CCc1ccc(O)cc1)c1c(O)cc(O)cc1O	18	-6	-12	11	-2	16	/
COc1cc(/C=N/NC(=O)c2cc(-c3cccc(Br)c3)nc3ccccc23)cc(OC)c1O	6	-2	15	/	-5	27*	7
Cn1c(SCC(=O)Nc2ccccc2C(F)(F)F)nc2c(c1=O)SCC2	-13	-12	1	0	-2	2	/
c1ccc(C(c2nnnn2C2CCCC2)N2CCCCCC2)nc1 (centres undefined)	8	-7	0	0	-6	2	/
C/C(N)=C(/C#N)C(=O)CSc1nncn1-c1ccccc1	0	-7	12	-4	-3	28*	0
Cc1cccc(-c2ccc([C@@H]3[C@@H](CO)N4CCCCN(C(=O)c5ccc6c(c5)OCO6)C[C@H]34)cc2)c1	/	/	/	3	/	/	/
CO[C@@H]1CN(C)C(=O)c2cc(NC(=O)C3CCC3)ccc2OC[C@@H](C)N(Cc2ccncc2)C[C@H]1C	/	/	/	-4	/	/	/
CC(=O)Nc1ccc2c(c1)C(=O)N(C)[C@H]1CC[C@H](CC(=O)NCc3ccccc3)O[C@@H]1CO2	/	/	/	-8	/	/	/
C[C@H]1CN([C@@H](C)CO)C(=O)c2cc(Br)cnc2O[C@H]1CN(C)C(=O)C1CCOCC1	/	/	/	7	/	/	/
O=C(CNS(=O)(=O)c1ccc(Br)cc1)N1CCN(c2ccc(F)cc2)CC1	9	-4	-18	40	-1	28*	3
CCn1cc(/C=N\NC(=O)c2ccc3c(c2)c(C)c(C)n3Cc2ccccc2)c(C)n1	-6	3	8	/	20	-1	/
CCCNC(=O)Cn1cnc2sc(C(=O)N3CCN(c4ccc(F)cc4)CC3)c(C)c2c1=O	6	-3	-7	4	0	26*	4
O=C(N/N=C/c1ccc(Cl)cc1)C(=O)N1CCCCCC1	3	-9	5	-10	-3	25*	-6
O=C(NCc1ccc(F)cc1)C1CC(=O)N(CCc2ccccc2)C1 (centres undefined)	-15	-2	3	2	-9	2	/
CNc1ncnc2c1ncn2[C@H]1CN(Cc2ccc(-c3ccccc3)cc2)C[C@@H](CO)O1	-8	/	/	11	/	-5	/
CC(C)(C)NC(=O)N1CCC(CO)(Cc2ccccc2Cl)CC1	0	-2	-1	4	-1	-12	/
CC(C)Oc1ccc(CCC(=O)NNC(=O)CCC(=O)O)cc1	0	-7	-20	-9	-5	2	/
COc1ccc(CNC(=O)c2sc(=O)n(Cc3ccc(-c4ccccc4)cc3)c2C)cc1OC	23	/	/	10	/	26*	16
SMILES	ASAP1 GAP inh	APOBEC3G inh	SUMO Mot1 rescue	C2C12 statin	A3A deaminase	ARFGAP1 inh	ARFGAP1 confirm
Cc1ccc(S(=O)(=O)Nc2ccc3c(c2)CC(=O)N([C@@H](C)CO)C[C@H](C)[C@@H](CN(C)Cc2ccc(C(F)(F)F)cc2)O3)cc1	/	/	/	40	/	/	/
CO[C@@H]1CN(C)C(=O)c2ccc(NC(=O)C3CC3)cc2OC[C@H](C)N(CCC(F)(F)F)C[C@H]1C	/	/	/	-2	/	/	/
OCC1(Cc2cccc(F)c2)CCN(Cc2ccc3cccc(F)c3n2)CC1	3	0	16	-10	3	25*	2
O=C(N/N=C/c1cccc([N+](=O)[O-])c1)c1ccc(COc2ccccc2-c2ccccc2)cc1	8	4	/	/	10	35*	2
CNC[C@H]1Oc2c(NC(=O)Nc3ccc(C(F)(F)F)cc3)cccc2C(=O)N([C@@H](C)CO)C[C@@H]1C	/	/	/	-48	/	/	/
C[C@@H]1CN([C@H](C)CO)C(=O)Cc2cc(NC(=O)Nc3ccc4c(c3)OCO4)ccc2O[C@@H]1CN(C)S(=O)(=O)c1cn(C)cn1	/	/	/	-33	/	/	/
Cc1cc(Br)cn2c(Cc3ccccc3)c(C3CCCCC3)nc12	-6	/	/	/	/	155*	2
COc1cc(C)ccc1OCCOc1cc(C)ccc1Cl	-4	6	8	-8	-1	12	/
Cc1cc(C)n2nc(SCC(=O)N/N=C/c3ccccc3F)nc2n1	4	9	-1	-39	1	27*	0
CCCOC(=O)c1ccc(Oc2cn[nH]c2-c2ccc(OC)cc2O)cc1	12	-2	-9	-2	-1	30*	21
COc1cccc(/C=N/Nc2cc(N3CCOCC3)ncn2)c1O	4	-8	-12	11	-1	29*	43*
CC1(C)CC(C(N)=S)CCO1 (centres undefined)	-18	0	-8	-6	0	8	/
COc1ccc(-c2[nH]ncc2/C=N/NC(=O)c2cccc([N+](=O)[O-])c2)cc1OC	22	-4	-6	-1	-6	26*	52*
Cc1ccc(CSc2ncnc3ccccc23)cc1	1	-9	-14	2	-1	25*	-2
COc1ccc(C=NNC(=O)NN=Cc2ccc(OC)c(OC)c2)cc1OC	6	/	/	6	/	38*	55*
O=C(O)C[C@@H]1CC[C@H](NC(=O)c2ccccc2F)[C@@H](CO)O1	/	/	/	-1	/	/	/
O=C(O)CC1(C(=O)O)CC2C=CC1C2 (centres undefined)	8	/	/	16	/	25*	1
COc1ccc([C@H]2C[C@@H](n3cc(COC(=O)c4ccccc4)nn3)[C@H](O)CN2C(=O)C2CCCCC2)cc1	3	/	/	14	/	26*	1
O=C1C[C@@H]2c3c(cccc3CN1Cc1ccccc1Cl)C[C@@H](O)[C@H]2O	-3	/	/	20	/	4	/
